Experiments:
Assay type in all cases: functional
Plasmodium yoelii [1] = assay: Antimalarial activity against chloroquine, mefloquine and halofantrine-resistant Plasmodium yoelii infected in Swiss mouse assessed as mouse survival at 24 mg/kg, po for 4 days measured on day 28 relative to control
How it was run: (§1)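 P. yoelii nigeriensis (chloroquine-, mefloquine-, halofantrine-resistant) given ip as 1 × 10⁶ parasitized RBCs on day 0 to Swiss mice of either sex, five per dose. Compound in groundnut oil, 0.1 mL, given orally once daily days 0–3. Blood smears checked through day 28. Mice surviving beyond day 28 counted as protected, reported as % of five. β-Arteether as positive control.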

Plasmodium yoelii [2] = assay: Antimalarial activity against chloroquine, mefloquine and halofantrine-resistant Plasmodium yoelii infected in Swiss mouse assessed as suppression of parasitemia at 24 mg/kg, po for 4 days by microscopic analysis relative to control
How it was run: (§2)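 Swiss mice of either sex infected ip on day 0 with 1 × 10⁶ parasitized RBCs of multidrug-resistant P. yoelii nigeriensis, five per dose. Oral dosing in groundnut oil (0.1 mL) once daily days 0–3. Parasitemia read by microscopy on day 4. % suppression = [(C − T)/C] × 100 against untreated controls; 100% means no parasites in 50 oil-immersion fields.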

Plasmodium yoelii [3] = assay: Antimalarial activity against chloroquine, mefloquine and halofantrine-resistant Plasmodium yoelii infected in Swiss mouse assessed as mouse survival at 12 mg/kg, po for 4 days measured on day 28 relative to control; how it was run: as §1
Plasmodium yoelii [4] = assay: Antimalarial activity against chloroquine, mefloquine and halofantrine-resistant Plasmodium yoelii infected in Swiss mouse assessed as suppression of parasitemia at 12 mg/kg, po for 4 days by microscopic analysis relative to control; how it was run: as §2
Plasmodium yoelii [5] = assay: Antimalarial activity against chloroquine, mefloquine and halofantrine-resistant Plasmodium yoelii infected in Swiss mouse assessed as mouse survival at 48 mg/kg, po for 4 days measured on day 28 relative to control; how it was run: as §1
Plasmodium yoelii [6] = assay: Antimalarial activity against chloroquine, mefloquine and halofantrine-resistant Plasmodium yoelii infected in Swiss mouse assessed as suppression of parasitemia at 48 mg/kg, po for 4 days by microscopic analysis relative to control; how it was run: as §2
Plasmodium yoelii [7] = assay: Antimalarial activity against chloroquine, mefloquine and halofantrine-resistant Plasmodium yoelii infected in Swiss mouse assessed as suppression of parasitemia at 6 mg/kg, po for 4 days by microscopic analysis relative to control; how it was run: as §2
Plasmodium yoelii [8] = assay: Ratio of compound to beta-arteether for antimalarial activity against chloroquine, mefloquine and halofantrine-resistant Plasmodium yoelii infected in Swiss mouse assessed as mouse survival
Plasmodium yoelii [9] = assay: Antimalarial activity against chloroquine, mefloquine and halofantrine-resistant Plasmodium yoelii infected in Swiss mouse assessed as mouse survival at 6 mg/kg, po for 4 days measured on day 28 relative to control; how it was run: as §1

| SMILES | Activity (Plasmodium yoelii [1]) [%] | Activity (Plasmodium yoelii [2]) [%] | Activity (Plasmodium yoelii [3]) [%] | Activity (Plasmodium yoelii [4]) [%] | Activity (Plasmodium yoelii [5]) [%] | Activity (Plasmodium yoelii [6]) [%] | Activity (Plasmodium yoelii [7]) [%] | Ratio (Plasmodium yoelii [8]) | Activity (Plasmodium yoelii [9]) [%] |
| --- | --- | --- | --- | --- | --- | --- | --- | --- | --- |
| C[C@@H]1CC[C@H]2[C@@H](C)C(=O)N(NC(=O)CC34CC5CC(CC(C5)C3)C4)[C@@H]3O[C@@]4(C)CC[C@@H]1[C@@]23OO4 | 60 | 100 |  |  |  |  |  |  |  |
| C[C@@H]1CC[C@H]2[C@@H](C)C(=O)N(N)[C@@H]3O[C@@]4(C)CC[C@@H]1[C@@]23OO4 | 40 | 100 |  |  |  |  |  |  |  |
| C[C@@H]1CC[C@H]2[C@@H](C)C(=O)N(NCc3ccc4c(c3)Cc3ccccc3-4)[C@@H]3O[C@@]4(C)CC[C@@H]1[C@@]23OO4 | 100 | 100 | 40 | 100 |  |  |  |  |  |
| C[C@@H]1CC[C@H]2[C@@H](C)C(=O)N(/N=C/c3ccccc3)[C@@H]3O[C@@]4(C)CC[C@@H]1[C@@]23OO4 | 40 | 100 |  |  |  |  |  |  |  |
| C[C@@H]1CC[C@H]2[C@@H](C)C(=O)N(NC(=O)c3ccc(C(F)(F)F)cc3)[C@@H]3O[C@@]4(C)CC[C@@H]1[C@@]23OO4 | 100 | 100 | 20 | 100 |  |  |  |  |  |
| C[C@@H]1CC[C@H]2[C@@H](C)C(=O)N(NCc3ccc(Cl)cc3)[C@@H]3O[C@@]4(C)CC[C@@H]1[C@@]23OO4 | 100 | 100 | 80 | 100 |  |  |  |  |  |
| C[C@@H]1CC[C@H]2[C@@H](C)C(=O)N(NCc3ccc(F)cc3)[C@@H]3O[C@@]4(C)CC[C@@H]1[C@@]23OO4 | 100 | 100 | 20 | 100 |  |  |  |  |  |
| C[C@@H]1CC[C@H]2[C@@H](C)C(=O)N(OCc3ccccc3F)[C@@H]3O[C@@]4(C)CC[C@@H]1[C@@]23OO4 | 100 | 100 | 0 | 89 |  |  |  |  |  |
| C[C@@H]1CC[C@H]2[C@@H](C)C(=O)N(NC(=O)C34CC5CC(CC(C5)C3)C4)[C@@H]3O[C@@]4(C)CC[C@@H]1[C@@]23OO4 | 60 | 100 |  |  |  |  |  |  |  |
| CCO[C@H]1O[C@@H]2O[C@@]3(C)CC[C@H]4[C@H](C)CC[C@@H]([C@H]1C)[C@@]24OO3 [ARTEMOTIL] | 20 | 100 |  |  | 100 | 100 |  |  |  |
| C[C@@H]1CC[C@H]2[C@@H](C)C(=O)N(NC(=O)c3ccc(-c4ccccc4)cc3)[C@@H]3O[C@@]4(C)CC[C@@H]1[C@@]23OO4 | 100 | 100 | 100 | 100 |  |  | 94 | 4 | 0 |
| C[C@@H]1CC[C@H]2[C@@H](C)C(=O)N(NCc3ccccc3)[C@@H]3O[C@@]4(C)CC[C@@H]1[C@@]23OO4 | 100 | 100 | 0 | 100 |  |  |  |  |  |
| C[C@@H]1CC[C@H]2[C@@H](C)C(=O)N(/N=C/c3ccc4c(c3)Cc3ccccc3-4)[C@@H]3O[C@@]4(C)CC[C@@H]1[C@@]23OO4 | 100 | 100 | 100 | 100 |  |  | 66 | 4 | 0 |
| C[C@@H]1CC[C@H]2[C@@H](C)C(=O)N(NC(=O)C3c4ccccc4-c4ccccc43)[C@@H]3O[C@@]4(C)CC[C@@H]1[C@@]23OO4 | 60 | 100 |  |  |  |  |  |  |  |
| C[C@@H]1CC[C@H]2[C@@H](C)C(=O)N(OCc3ccccc3)[C@@H]3O[C@@]4(C)CC[C@@H]1[C@@]23OO4 | 100 | 100 | 80 | 100 |  |  |  |  |  |
| C[C@@H]1CC[C@H]2[C@@H](C)C(=O)N(NC(=O)c3ccccc3)[C@@H]3O[C@@]4(C)CC[C@@H]1[C@@]23OO4 | 100 | 100 | 0 | 62 |  |  |  |  |  |
| C[C@@H]1CC[C@H]2[C@@H](C)C(=O)N(NCc3ccc(-c4ccccc4)cc3)[C@@H]3O[C@@]4(C)CC[C@@H]1[C@@]23OO4 | 100 | 100 | 100 | 100 |  |  | 100 | 4 | 20 |
| C[C@@H]1CC[C@H]2[C@@H](C)C(=O)N(/N=C/c3ccc(C(F)(F)F)cc3)[C@@H]3O[C@@]4(C)CC[C@@H]1[C@@]23OO4 | 100 | 100 | 100 | 100 |  |  | 99 | 4 | 0 |
| C[C@@H]1CC[C@H]2[C@@H](C)C(=O)N(/N=C/c3ccc(F)cc3)[C@@H]3O[C@@]4(C)CC[C@@H]1[C@@]23OO4 | 40 | 100 |  |  |  |  |  |  |  |
| C[C@@H]1CC[C@H]2[C@@H](C)C(=O)N(/N=C/c3ccc(Cl)cc3)[C@@H]3O[C@@]4(C)CC[C@@H]1[C@@]23OO4 | 20 | 100 |  |  |  |  |  |  |  |
| C[C@@H]1CC[C@H]2[C@@H](C)C(=O)N(/N=C/c3ccc(-c4ccccc4)cc3)[C@@H]3O[C@@]4(C)CC[C@@H]1[C@@]23OO4 | 100 | 100 | 100 | 100 |  |  | 100 | 4 | 80 |
| Cc1ccc(/C=N/N2C(=O)[C@H](C)[C@@H]3CC[C@@H](C)[C@@H]4CC[C@@]5(C)OO[C@]43[C@H]2O5)cc1 | 100 | 100 | 100 | 100 |  |  | 66 | 4 | 0 |
| C[C@@H]1CC[C@H]2[C@@H](C)C(=O)N(NC(=O)c3ccc(Br)cc3)[C@@H]3O[C@@]4(C)CC[C@@H]1[C@@]23OO4 | 100 | 100 | 0 | 100 |  |  |  |  |  |
| C[C@@H]1CC[C@H]2[C@@H](C)C(=O)N(OCc3ccc(-c4ccccc4)cc3)[C@@H]3O[C@@]4(C)CC[C@@H]1[C@@]23OO4 | 100 | 100 | 60 | 100 |  |  |  |  |  |
| C[C@@H]1CC[C@H]2[C@@H](C)C(=O)N(NCc3ccc(C(F)(F)F)cc3)[C@@H]3O[C@@]4(C)CC[C@@H]1[C@@]23OO4 | 100 | 100 | 20 | 100 |  |  |  |  |  |
| C[C@@H]1CC[C@H]2[C@@H](C)C(=O)N(O)[C@@H]3O[C@@]4(C)CC[C@@H]1[C@@]23OO4 | 0 | 54 |  |  |  |  |  |  |  |
| Cc1ccc(CNN2C(=O)[C@H](C)[C@@H]3CC[C@@H](C)[C@@H]4CC[C@@]5(C)OO[C@]43[C@H]2O5)cc1 | 60 | 100 | 0 | 74 |  |  |  |  |  |
